ChEMBL document CHEMBL1255454, “Systematic approach to optimizing specifically targeted antimicrobial peptides against Streptococcus mutans” (2010)
Activity calls are given as the source filed them. No cut-off for these calls is given here.

Experiments:
Streptococcus sanguinis [1] = assay: Antimicrobial activity against Streptococcus sanguinis assessed as inhibition of bacterial biofilm formation at 50 uM after 10 mins; assay type: functional
Summary of the method: (§1)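 Mixed-species biofilms were grown 24 h at 37°C anaerobically in TH with 50% filter-sterilized pooled human saliva and 1% sucrose. Inoculum: S. mutans JM11 at 1 × 10^6 CFU/well plus S. oralis, S. gordonii, S. sanguinis, S. mitis and S. salivarius at 2 × 10^5 CFU/well each. Survivors were plated on TH agar for total streptococci and on TH agar with 800 µg/ml spectinomycin for JM11. Detection limit 100 CFU/ml.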

Streptococcus mitis [2] = assay: Antimicrobial activity against Streptococcus mitis ATCC 903 at 25 ug/ml after 30 mins by time-kill assay; assay type: functional, organism-based
Summary of the method: (§2)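 Time-kill. Overnight cultures were diluted in BHI to A600 0.08 and treated with peptide at 25 µg/ml for 30 s to 2 h. Aliquots were diluted 1:50 in BHI, held on ice, plated and counted after 24 h as surviving CFU/ml. Three independent experiments, mean with SD; unpaired Student t test.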

Streptococcus mutans [3] = assay: Antimicrobial activity against Streptococcus mutans UA159 at 25 ug/ml after 30 mins by time-kill assay; assay type: functional; summary of the method: as §2
Streptococcus sanguinis [4] = assay: Antimicrobial activity against Streptococcus sanguinis NY101 at 25 ug/ml after 30 mins by time-kill assay; assay type: functional, organism-based; summary of the method: as §2
Streptococcus mutans [5] = assay: Antimicrobial activity against Streptococcus mutans UA159 after 16 to 20 hrs by broth microdilution assay; assay type: functional
Summary of the method: (§3)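 Broth microdilution. Twofold peptide dilutions were made in 50% BHI–50% sterile water for oral streptococci and in 1× Mueller-Hinton broth for the other bacteria. First round 500 to 0.97 µg/ml; a second round of 64 to 0.5 µg/ml was run in some cases, reporting its mode. Inoculum ~1 × 10^5 CFU/ml, 37°C for 16–20 h. Read A600; MIC taken as complete inhibition or ≥90% turbidity reduction versus peptide-free control.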

Streptococcus mutans [6] = assay: Antimicrobial activity against Streptococcus mutans UA159 assessed as inhibition of viability of bacterial biofilm at 25 ug/ml treated for 1 min measured after 4 hrs; assay type: functional
Summary of the method: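 S. mutans biofilms were seeded from overnight culture diluted 1:50 in TH broth with 0.5% sucrose, centrifuged, and grown 4 h anaerobically at 37°C. They were exposed to peptide in 1× PBS for about 1 min, washed, and given fresh TH broth without sucrose. Recovery was read as A600 after 4 h anaerobic incubation at 37°C. Three experiments; unpaired t test.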

Streptococcus mitis [7] = assay: Antimicrobial activity against Streptococcus mitis ATCC 903 after 16 to 20 hrs by broth microdilution assay; assay type: functional; summary of the method: as §3
Pseudomonas aeruginosa = assay: Antimicrobial activity against Pseudomonas aeruginosa PAK after 16 to 20 hrs by broth microdilution assay; assay type: functional; summary of the method: as §3
Streptococcus salivarius = assay: Antimicrobial activity against Streptococcus salivarius assessed as inhibition of bacterial biofilm formation at 50 uM after 10 mins; assay type: functional; summary of the method: as §1
[8] = Antimicrobial activity against Streptococcus gordonii Challis DL1 after 16 to 20 hrs by broth microdilution assay; assay type: functional, Streptococcus gordonii str. Challis; summary of the method: as §3
Streptococcus mutans [9] = assay: Antimicrobial activity against Streptococcus mutans UA159 assessed as inhibition of bacterial biofilm formation at 25 uM after 3 mins by fluorescence assay; assay type: functional
Summary of the method: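 S. mutans UA159 overnight culture was diluted 1:5,000 in TH with 1% sucrose and grown as biofilm for 24 h. Biofilms were exposed 3 min at room temperature to 25 µM fluorescein-labelled peptide in HEPES/NaHCO3/NaCl/MgCl2 buffer with 0.1% CTAB, pH 7.4, then washed twice. Green fluorescence images were taken and biofilm-associated green pixels quantified as binding intensity units.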

Streptococcus gordonii = assay: Antimicrobial activity against Streptococcus gordonii assessed as inhibition of bacterial biofilm formation at 50 uM after 10 mins; assay type: functional; summary of the method: as §1
[10] = test system: Streptococcus gordonii str. Challis; assay: Antimicrobial activity against Streptococcus gordonii Challis DL1 at 25 ug/ml after 30 mins by time-kill assay; assay type: functional; summary of the method: as §2
Streptococcus mutans [11] = assay: Antimicrobial activity against Streptococcus mutans JM11 assessed as inhibition of bacterial biofilm formation at 50 uM after 10 mins; assay type: functional; summary of the method: as §1
Staphylococcus aureus = assay: Antimicrobial activity against methicillin-resistant Staphylococcus aureus after 16 to 20 hrs by broth microdilution assay; assay type: functional
Summary of the method: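 MRSA grown aerobically in BHI at 37°C. Broth microdilution: 2-fold peptide dilutions in 1× Mueller-Hinton broth, first round 500 to 0.97 µg/ml; if activity below 62.5 µg/ml, sometimes a second round at 64 to 0.5 µg/ml, reporting the mode. Inoculum ~1 × 10^5 CFU/ml, 37°C for 16-20 h. A600 read. MIC = lowest concentration giving complete inhibition or ≥90% turbidity reduction versus peptide-free control.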

Streptococcus oralis = assay: Antimicrobial activity against Streptococcus oralis assessed as inhibition of bacterial biofilm formation at 50 uM after 10 mins; assay type: functional; summary of the method: as §1
Streptococcus mitis [12] = assay: Antimicrobial activity against Streptococcus mitis assessed as inhibition of bacterial biofilm formation at 50 uM after 10 mins; assay type: functional; summary of the method: as §1
Streptococcus sanguinis [13] = assay: Antimicrobial activity against Streptococcus sanguinis NY101 after 16 to 20 hrs by broth microdilution assay; assay type: functional; summary of the method: as §3

For H-FIKHFIHRFGGGFKKFWKWFRRF-NH2, the inhibition (Streptococcus sanguinis [1]) was “inactive”, the Activity (Streptococcus mitis [2]) was “Active” and the Activity (Streptococcus mutans [3]) was “Active”. For the same substance, the Activity (Streptococcus sanguinis [4]) was “Active”, the MIC (Streptococcus mutans [5]) was 4 µg/mL and the inhibition (Streptococcus mutans [6]) was “Active”. For the same substance, the MIC (Streptococcus mitis [7]) was 32 µg/mL, the MIC (Pseudomonas aeruginosa) was 62.5 µg/mL and the inhibition (Streptococcus salivarius) was “inactive”. For the same substance, the MIC [8] was 62.5 µg/mL, the inhibition (Streptococcus mutans [9]) was “Active” and the inhibition (Streptococcus gordonii) was “inactive”. The Activity [10] was “Active”, the inhibition (Streptococcus mutans [11]) was “Active” and the MIC (Staphylococcus aureus) was 16 µg/mL. For the same substance, the inhibition (Streptococcus oralis) was “inactive”, the inhibition (Streptococcus mitis [12]) was “inactive” and the MIC (Streptococcus sanguinis [13]) was 16 µg/mL.

With H-FKKFWKWFRRF-NH2 the inhibition (Streptococcus sanguinis [1]) was “inactive”, the Activity (Streptococcus mitis [2]) was “Active” and the Activity (Streptococcus mutans [3]) was “Active”. The Activity (Streptococcus sanguinis [4]) was “Active”, the MIC (Streptococcus mutans [5]) was 8 µg/mL and the inhibition (Streptococcus mutans [6]) was “Active”. The MIC (Streptococcus mitis [7]) was 16 µg/mL, the MIC (Pseudomonas aeruginosa) was 32 µg/mL and the inhibition (Streptococcus salivarius) was “inactive”. For the same substance, the MIC [8] was 16 µg/mL, the inhibition (Streptococcus mutans [9]) was “Active” and the inhibition (Streptococcus gordonii) was “inactive”. For the same substance, the Activity [10] was “Active”, the inhibition (Streptococcus mutans [11]) was “Active” and the MIC (Staphylococcus aureus) was 16 µg/mL. The inhibition (Streptococcus oralis) was “inactive”, the inhibition (Streptococcus mitis [12]) was “inactive” and the MIC (Streptococcus sanguinis [13]) was 32 µg/mL.
